The values that follow come from ChEMBL document CHEMBL1146535, “New manzamine alkaloids with activity against infectious and tropical parasitic diseases from an Indonesian sponge” (J Nat Prod, 2003).

For orientation: IC50 means the point on the concentration scale where inhibition reaches its midpoint. Broadly, the IC90 is the concentration at which the effect reaches the 90% level. As usually defined, the EC50 is the concentration giving half of the maximal effect. As usually defined, the MIC is the lowest concentration found to suppress growth.

Data set [1] can be described thus: Cytotoxicity against mouse MS1 cells. The class given is cell-based. The conditions noted are these: MS-1.
Data set [2] can be described thus: Cytotoxicity against human H116 cells. The class given is functional, cell-based.
For the next data set, the system named is HT-29. In words: Cytotoxicity against human HT-29 cells. It is filed as functional, cell-based.
A further data set has as its system Leishmania donovani. The data set can be described thus: Antileishmanial activity against Leishmania donovani promastigotes expressing luciferase. The class given is functional, organism-based. The method in brief:
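Transgenic L. donovani promastigote line stably expressing luciferase used as the test organism. Pentamidine and amphotericin B run alongside as reference antileishmanials.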

A further data set deals with Vero. The data set can be described thus: Cytotoxicity against african green monkey Vero cells. The class given is cell-based. The conditions noted are these: chlorocebus sabaeus.
Data set [3] concerns Plasmodium falciparum. In words: Antimalarial activity against Plasmodium falciparum D6. The class given is functional, organism-based.
Data set [4] concerns Plasmodium falciparum. In words: Antimalarial activity against chloroquine-resistant Plasmodium falciparum W2. The class given is functional, organism-based.
Data set [5] can be described thus: Cytotoxicity against human […] cells. It is filed as functional, cell-based.
Data set [6] has as its system Human immunodeficiency virus 1. In words: Antiviral activity against HIV1 in human PBM cells. The class given is functional, organism-based. The conditions noted are these: Human immunodeficiency virus 1, PBMC.
The subject of data set [7] is Mycobacterium tuberculosis. The data set can be described thus: Antimycobacterial activity against Mycobacterium tuberculosis H37Rv. The class given is functional.

Converted amounts (≈) assume the structure as drawn. The source made the active and inactive calls. The calls are words filed in the database; no cut-off is given here.

For the compound `O[C@]12C=C(c3nccc4c3[nH]c3ccccc34)C3CCN(CCCC/C=C\CC1)C[C@@]31C[C@]34CC[C@H](CCCN3[C@H]12)O4` (stereo not given in full) [6-Deoxymanzamine X], the concentration for half-maximal inhibition (IC50) was determined as 1 µg/mL (≈ 1.77 µM) in [1]; 0.5 µg/mL (≈ 0.885 µM) in data set [2]; 0.5 µg/mL (≈ 0.885 µM) in the data set on HT-29; 3.2 µg/mL (≈ 5.67 µM) in the data set with Leishmania donovani; 1.3 µg/mL (≈ 2.3 µM) in the data set on Plasmodium falciparum [3]; 1.4 µg/mL (≈ 2.48 µM) with Plasmodium falciparum [4]. Inhibition in data set [5] was half-maximal at 1 µg/mL (≈ 1.77 µM) (IC50). Besides, the IC90 in the data set on Leishmania donovani stood at 7.5 µg/mL (≈ 13.3 µM). Also, the Activity in the data set with Vero is 4760 ng/mL. Also, in data set [6], the EC50 stood at 1.6 µM. Also, inhibition of growth in data set [7] (MIC) required 1.77 µg/mL (≈ 3.13 µM).
Consider `O=C1CCCN2[C@@H](CC1)C[C@]13CN4CCCC/C=C\CC[C@](O)(C=C(c5nccc6c5[nH]c5c(O)cccc56)C1CC4)[C@H]23` (stereo not given in full) [MANZAMINE F], for which the Activity entry in the data set with Vero was “Non-toxic”. The MIC in data set [7] worked out at 2.56 µg/mL (≈ 4.41 µM).
As for `C1=C(c2nccc3c2[nH]c2ccccc23)[C@@H]2CCN3CCCC/C=C\CC[C@]14O[C@@]15/C=C\CCCCN1[C@@H]4[C@]2(C3)C5` [12,34-OXAMANZAMINE A], the Activity result with Vero is on record as “Non-toxic”. The outcome with Plasmodium falciparum [4] was inactive.
Turning to `O=C1CCCN2[C@@H]3[C@@]45CN6CCCC/C=C\CC[C@]3(C=C(c3nccc7c3[nH]c3ccccc37)[C@@H]4CC6)O[C@@]2(CC1)C5`, the result in the data set with Leishmania donovani, in the data set on Plasmodium falciparum [3] and with Plasmodium falciparum [4] was inactive. In the data set with Vero, the Activity result is on record as “Non-toxic”. Moreover, the MIC in data set [7] was 128 µg/mL (≈ 227 µM).
`c1ccc2c(c1)[nH]c1cnccc12` [NORHARMANE]: the result in the data set with Leishmania donovani, in the data set with Plasmodium falciparum [3] and in the data set with Plasmodium falciparum [4] was inactive. In the data set on Vero, the Activity entry was “Non-toxic”.
Regarding `O=C1CCCN2[C@@H](CC1)C[C@]13CN4CCCC/C=C\CC[C@](O)(C=C(c5nccc6c5[nH]c5ccccc56)C1CC4)[C@H]23` (stereo not given in full) [MANZAMINE E], the Activity result in the data set on Vero is recorded as “Non-toxic”. In [7], this compound registered an MIC of 3.76 µg/mL (≈ 6.66 µM).
`OC1=C[C@@]2(O)CC/C=C\CCCCN3CC[C@@H]1[C@]1(C[C@@H]4/C=C\CCCCN4[C@H]12)C3` [IRCINOL A]: in the data set on Leishmania donovani, the concentration for half-maximal inhibition (IC50) is 0.9 µg/mL (≈ 2.26 µM) and it took 1.7 µg/mL (≈ 4.27 µM) to reach the 90% level (IC90).
For the compound `Oc1ccc2[nH]c3c(C4=C[C@@]5(O)CC/C=C\CCCCN6CC[C@@H]4[C@@]4(C6)C[C@@]67CC[C@@H](CCCN6[C@H]45)O7)nccc3c2c1` [MANZAMINE X], the IC50 amounted to 5.1 µg/mL (≈ 8.78 µM) in data set [1]; 5.1 µg/mL (≈ 8.78 µM) in data set [2]; 0.5 µg/mL (≈ 0.861 µM) in the data set with HT-29; 5.7 µg/mL (≈ 9.81 µM) in the data set on Leishmania donovani; 0.95 µg/mL (≈ 1.64 µM) with Plasmodium falciparum [3]; 2 µg/mL (≈ 3.44 µM) in the data set with Plasmodium falciparum [4]. Also, in [5], the IC50 was 5.1 µg/mL (≈ 8.78 µM). For the same compound, the 90% effect concentration (IC90) with Leishmania donovani worked out at 11 µg/mL (≈ 18.9 µM). Besides, the Activity entry in the data set on Vero was “Non-toxic”.
Consider `O=C1[C@@H]2CCCCCCN2[C@@H]2[C@]13CN1CCCC/C=C\CC[C@]2(O)C=C(c2nccc4c2[nH]c2ccc(O)cc24)[C@@H]3CC1`, for which the outcome in the data set with Leishmania donovani, with Plasmodium falciparum [3] and in the data set on Plasmodium falciparum [4] was inactive. In addition, the Activity entry in the data set with Vero is “Non-toxic”.
Regarding `Oc1cccc2c1[nH]c1c(C3=C[C@@]4(O)CC/C=C\CCCCN5CC[C@@H]3[C@]3(CC6/C=C\CCCCN6[C@H]34)C5)nccc12` (stereo not given in full), the Activity with Vero was 1100 ng/mL. In addition, the EC50 in data set [6] worked out at 4.2 µM. The MIC in data set [7] was 0.91 µg/mL (≈ 1.61 µM).
Turning to `O[C@@H]1CCCN2[C@@H](CC1)C[C@]13CN4CCCC/C=C\CC[C@](O)(C=C(c5nccc6c5[nH]c5ccccc56)[C@@H]1CC4)[C@H]23` [32,33-DIHYDRO-31-HYDROXYMANZAMINE A], the result in the data set on Leishmania donovani, in the data set on Plasmodium falciparum [3] and in the data set on Plasmodium falciparum [4] was inactive. In addition, the Activity entry with Vero was “Non-toxic”.
Consider `O=C(c1c[nH]cn1)c1nccc2c1[nH]c1ccccc12` [DES-N-METHYLXESTOMANZAMINE A], for which, in the data set on Leishmania donovani, the IC50 was found to be 35 µg/mL (≈ 133 µM) and the concentration for an effect of 90% (IC90) is above 50 µg/mL. The Activity entry in the data set with Vero is “Non-toxic”. For the same compound, in the data set on Plasmodium falciparum [3], the result was inactive. The result in the data set with Plasmodium falciparum [4] was inactive.
For the compound `O=C1NCCc2c1[nH]c1ccccc21`, the result in the data set on Leishmania donovani, with Plasmodium falciparum [3] and in the data set with Plasmodium falciparum [4] was inactive. The Activity result in the data set on Vero is “Non-toxic”.
Consider `O[C@]12C=C(c3nccc4c3[nH]c3ccccc34)[C@@H]3CCN(CCCC/C=C\CC1)C[C@@]31C[C@@H]3/C=C\CCCCN3[C@H]12` [MANZAMINE A], for which the Activity with Vero was 1200 ng/mL. The same compound gave a 50% effective concentration (EC50) in data set [6] of 0.59 µM. Besides, in data set [7], inhibition of growth (MIC) required 1.53 µg/mL (≈ 2.79 µM).
